Assay results of several laboratories.
Target: Serine/threonine-protein kinase MARK1 (MARK1, Homo sapiens, UniProt Q9P0L2)

SMILES | assay | setting | endpoint | value
FC(F)c1nc2ccccc2n1-c1nc(N2CCOCC2)nc(N2CCOCC2)n1 | enzyme activity, inhibitor | 10 µM | remaining activity | 106%
C[C@H](c1ccnc(Nc2nc3ccc(-c4cc(N(C)C)ncn4)cc3[nH]2)c1)N1CCN(C(=O)CC(F)(F)F)CC1 | cell-free assay, competition with immobilised ligand | 0.1 µM | remaining binding | 100%
O=C1Nc2ccc(Cl)cc2C1=Cc1cc(Cl)c(O)c(Cl)c1 | cell-free assay | 0.5 µM | remaining signal | 89.5%
CC/C(=N\NC(=O)NCc1cccc(O)c1)c1ccc(O)c(C)c1O | enzyme activity, inhibitor | 0.1 µM | inhibition | -2.5%
O=C1NC(=O)c2cc(Nc3ccc(F)cc3)c(Nc3ccc(F)cc3)cc21 | cell-free assay | 0.5 µM | remaining signal | 98.9%
Cc1cc(C)c(-n2ccn3nc(-c4cccnc4)cc23)cc1NC(=O)c1cc(C#N)cc(S(F)(F)(F)(F)F)c1 | cell-free assay, competition with immobilised ligand | 0.1 µM | remaining binding | 96.7%
Brc1cnc(Nc2cccc(CN3CCOCC3)c2)nc1NCCc1c[nH]cn1 | enzyme activity, inhibitor, radiometric | 1 µM | remaining activity | -3%
CSc1nc(C)c(-c2ccnc(Nc3ccc(N4CCOCC4)cc3)c2)[nH]1 | enzyme activity, inhibitor | 10 µM | inhibition | 20.1%
CNC(=O)c1cc(Oc2ccc(NC(=O)Nc3ccc(Cl)c(C(F)(F)F)c3)cc2)ccn1 | enzyme activity, inhibitor | 10 µM | inhibition | 8%
FC(F)(F)Oc1cccc(-c2cnc3ccc(-c4ccncc4)nn23)c1 | enzyme activity, inhibitor, radiometric | 1 µM | activity vs control | 92%
Cc1nn(CC(F)(F)F)cc1Nc1ncc(Br)c(NCc2ccc(S(N)(=O)=O)cc2)n1 | enzyme activity, inhibitor, radiometric | 1 µM | remaining activity | 90%
Cc1ccc(Nc2nccc(N(C)c3ccc4c(C)n(C)nc4c3)n2)cc1S(N)(=O)=O | enzyme activity, inhibitor | 0.3 µM | inhibition | 19%
CNc1cccc2cc(C(=O)Nc3ccc(C(=O)O)cc3)c(=O)[nH]c12 | enzyme activity, inhibitor | 10 µM | inhibition | -26%
O=C(NCCCNc1nc(Nc2cccc(NC(=O)N3CCCC3)c2)ncc1I)c1cccs1 | enzyme activity, inhibitor, radiometric | 1 µM | remaining activity | -5%
CO[C@@H](C)c1c(Nc2ccc([C@@H](N(C)C(=O)C3CCS(=O)(=O)CC3)C(F)(F)F)cc2)cnc2cc(Cl)nn12 | cell-free assay, competition with immobilised ligand | 1 µM | remaining binding | 81%
NS(=O)(=O)c1ccc(CNc2nc(Nc3cccc(NC(=O)N4CCCC4)c3)ncc2C2CC2)cc1 | enzyme activity, inhibitor, radiometric | 1 µM | remaining activity | 94%

SMILES | assay | setting | endpoint | value
COc1cc(Nc2cnc(C#N)c(O[C@H](C)CN(C)C)n2)ncc1-c1cnn(C)c1 | enzyme activity, inhibitor, radiometric | 1 µM | remaining activity | 95%
COc1cc2ncnc(Nc3ccc(Oc4ccccc4)c(C)c3C)c2cc1OC | enzyme activity, inhibitor | 1 µM | inhibition | 2%
CN1CCc2cc(Nc3ncc(C4CC4)c(NCCCNC(=O)C4CCC4)n3)ccc2C1 | enzyme activity, inhibitor, radiometric | 1 µM | remaining activity | -1%
CCC(=O)N[C@H]1CC[C@@H](C(=O)N(C)c2ccc(-c3nc4ccccc4o3)cc2)C1 | cell-free assay, competition with immobilised ligand | 1 µM | remaining binding | 100%
C=CC(=O)Nc1cc(Nc2nccc(Nc3cc(Cl)c(F)cc3C(C)(C)O)n2)c(OC)cc1N1CC[C@@H](N(C)C)C1 | enzyme activity, inhibitor | 1 µM | inhibition | 4%
CSc1cccnc1N1CCN(Cc2nc3ccccc3[nH]2)CC1 | cell-free assay, competition with immobilised ligand | 1 µM | remaining binding | 100%
Cc1ncc([N+](=O)[O-])n1C(=NO)c1ccccc1C(F)(F)F | enzyme activity, inhibitor | 10 µM | inhibition | 34.2%
CCN(CC)CCNC(=O)c1c(C)[nH]c(/C=C2\C(=O)Nc3ccc(F)cc32)c1C | enzyme activity, inhibitor | 10 µM | inhibition | 92%
N#CCCc1ccc2c(c1)-c1[nH]c3ccc([N+](=O)[O-])cc3c1CC(=O)N2 | cell-free assay | 0.5 µM | remaining signal | 67.4%
CS(=O)(=O)NCC[C@H](NC(=O)c1cncc2c1cnn2-c1ccc(F)cc1)c1ccnc(S(C)(=O)=O)c1 | cell-free assay, competition with immobilised ligand | 1 µM | remaining binding | 92%
Cc1nn(CC(F)(F)F)cc1Nc1ncc(Br)c(NCCCNC(=O)C2CCC2)n1 | enzyme activity, inhibitor, radiometric | 1 µM | remaining activity | 8%
O=C(NCc1ncc(C(F)(F)F)cc1Cl)c1ccc2c(c1)C1(CCS(=O)(=O)CC1)[C@H](C1CC1)N2S(=O)(=O)c1ccc(F)cc1 | cell-free assay, competition with immobilised ligand | 1 µM | remaining binding | 100%
NS(=O)(=O)c1ccc(CNc2nc(Nc3cccc(NC(=O)N4CCCC4)c3)ncc2Br)cc1 | enzyme activity, inhibitor, radiometric | 1 µM | remaining activity | 57%
C[S+]([O-])c1ccc(-c2nc(-c3ccncc3)c(-c3ccc(F)cc3)[nH]2)cc1 (centres unmarked) | cell-free assay | 0.5 µM | remaining signal | 105%
CCCCN(CCCC)C(=O)CN1C[C@H](c2cc(OC)c3c(c2)OCO3)[C@@H](C(=O)O)[C@@H]1CC(C)(C)CCC | cell-free assay, competition with immobilised ligand | 1 µM | remaining binding | 96.5%
O=C(NCCCNc1ccnc(Nc2cccc(NC(=O)N3CCCC3)c2)n1)C1CCC1 | enzyme activity, inhibitor, radiometric | 1 µM | remaining activity | 72%
